In one series the test system is Acinetobacter baumannii. Put plainly: Antimicrobial activity against Acinetobacter baumannii ATCC 19606 after 3 hrs by bactericidal assay. The format is functional. Conditions: ATCC 19606 = CIP 70.34 = JCM 6841, 3 h. Summed up:
(§1)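 Mid-log cultures grown in Iso-Sensitest broth, diluted to 1 × 10⁶–5 × 10⁶ CFU/ml in 10 mM potassium phosphate with 1% (vol/vol) Iso-Sensitest broth, pH 7.4. Peptides (monomer made by 10 mM DTT reduction overnight at room temperature, or dimer; oxidation state checked by MS) are incubated with 100 μl cells at 37°C for 3 h. Tenfold dilutions are plated and CFU counted next day. MBC is >99.99% killing, in duplicate on three occasions, taken as the mean. Mann-Whitney U test.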

Series [1] concerns Staphylococcus aureus. The series can be described thus: Antimicrobial activity against Staphylococcus aureus ATCC 25923 after 3 hrs by bactericidal assay. As to conditions: ATCC 25923, 3 h. The format is functional. The essentials:
as §1

The subject of a further series is Burkholderia cenocepacia. Put plainly: Antimicrobial activity against Burkholderia cenocepacia J2315 after 3 hrs by bactericidal assay. The format is functional. As to conditions: J2315, 3 h.
The subject of another series is Enterococcus faecalis. Put plainly: Antimicrobial activity against Enterococcus faecalis ATCC 700802 after 3 hrs by bactericidal assay. As to conditions: ATCC 700802, 3 h. It is filed as functional. The essentials:
as §1

The test system of another series is Escherichia coli. The series can be described thus: Antimicrobial activity against Escherichia coli ATCC 25922 after 3 hrs by bactericidal assay. The format is functional. As to conditions: ATCC 25922, 3 h. The essentials: as §1
Series [2] deals with Staphylococcus aureus. Put plainly: Antibacterial activity against methicillin-resistant Staphylococcus aureus J2918 after 3 hrs by bactericidal assay. It is filed as functional. As to conditions: J2918, 3 h. The essentials:
as §1

Series [3] relates to Pseudomonas aeruginosa. Put plainly: Antimicrobial activity against Pseudomonas aeruginosa PAO1 after 3 hrs by bactericidal assay. The format is functional. As to conditions: PAO1, 3 h. The essentials:
as §1

Series [4] relates to Pseudomonas aeruginosa. Put plainly: Antimicrobial activity against Pseudomonas aeruginosa PAO1 after 3 hrs by bactericidal assay in presence of 200 mM NaCl. It is filed as functional, organism-based. Summed up:
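Mid-log P. aeruginosa was grown in Iso-Sensitest broth and diluted in 10 mM potassium phosphate with 1% broth, pH 7.4, with sodium chloride added. Peptide dilutions were incubated with 1 × 10⁵ to 5 × 10⁵ CFU per 100 μl at 37°C for 3 h, then CFU were plated. MBC is >99.99% kill, the mean of duplicates from three independent runs.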

In series [5] the test system is Pseudomonas aeruginosa. Put plainly: Antimicrobial activity against Pseudomonas aeruginosa PAO1 after 3 hrs by bactericidal assay in presence of 10 mM NaCl. As to conditions: PAO1, 3 h. It is filed as functional. The essentials:
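P. aeruginosa PAO1 at mid-log in Iso-Sensitest broth, diluted to 1 × 10⁶–5 × 10⁶ CFU/ml in 10 mM potassium phosphate/1% Iso-Sensitest broth, pH 7.4, with 10 mM NaCl added. Dimeric peptides are incubated with 100 μl cells at 37°C for 3 h, then plated as tenfold dilutions with CFU counted next day. MBC is >99.99% killing, from duplicates on three occasions. Mann-Whitney U test.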

Series [6] has as its system Pseudomonas aeruginosa. Put plainly: Antimicrobial activity against Pseudomonas aeruginosa PAO1 at 20 uM. The format is functional, organism-based.
Series [7] relates to Staphylococcus aureus. Put plainly: Antimicrobial activity against Staphylococcus aureus ATCC 25923 at 20 uM. It is filed as functional, organism-based.
Series [8] concerns Pseudomonas aeruginosa. The series can be described thus: Antimicrobial activity against Pseudomonas aeruginosa PAO1 assessed as bacterial killing at 16.5 uM after 3 hrs by bactericidal assay. The format is functional, organism-based.
Series [9] deals with Staphylococcus aureus. The series can be described thus: Stability of the compound in Staphylococcus aureus ATCC 25923 after 4 hrs by LC-MS analysis. The format is ADME, organism-based. The essentials: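 Peptide is incubated with S. aureus ATCC 25923 for 4 h. Peptide integrity is then assessed by LC-MS as peak area relative to the sample before incubation.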

≈ marks a conversion by molar mass, not a printed value. Calls of active or inactive are those of the source. The rule behind the calls is not given here.

As for H-RGGRAAVLNA-OH, the minimal bactericidal concentration (MBC) against Acinetobacter baumannii was over 205 µg/mL; against Staphylococcus aureus [1], over 22 µg/mL; against Burkholderia cenocepacia it was 38.6 µg/mL; in the series on Enterococcus faecalis, over 48 µg/mL; against Escherichia coli it was 9.6 µg/mL; with Staphylococcus aureus [2], 1.2 µg/mL. Moreover, in the series with Pseudomonas aeruginosa [3], the minimal bactericidal concentration (MBC) is 1.2 µg/mL.

Regarding H-IRGGRAAVLNALGKEEQIGRAS-OH, the minimum bactericidal concentration (MBC) against Acinetobacter baumannii was 2.4 µg/mL; against Staphylococcus aureus [1], over 48 µg/mL; against Burkholderia cenocepacia, over 205 µg/mL; against Enterococcus faecalis it was 4.8 µg/mL; against Escherichia coli, 38.6 µg/mL; against Staphylococcus aureus [2], over 22 µg/mL. Also, the minimal bactericidal concentration (MBC) with Pseudomonas aeruginosa [3] was determined as 1.2 µg/mL.

As to H-RIRGGRAAVLNALGKEEQIGRASNSGRKCARKKK-OH, the MBC against Acinetobacter baumannii is 2.5 µg/mL; with Staphylococcus aureus [1], 5.9 µg/mL; against Enterococcus faecalis, over 5 µg/mL; in the series on Escherichia coli it was over 10 µg/mL; against Staphylococcus aureus [2], over 10 µg/mL; with Pseudomonas aeruginosa [3] it was 1.7 µg/mL.

As for `CC(C)C[C@H](NC(=O)[C@@H](NC(=O)[C@H](CCCCN)NC(=O)[C@@H]1CCCN1C(=O)[C@H](CC(C)C)NC(=O)[C@@H](N)Cc1ccccc1)[C@H](C)O)C(=O)N[C@@H](CCCNC(=N)N)C(=O)N[C@@H](CCCCN)C(=O)N[C@@H](Cc1ccccc1)C(=O)N[C@@H](Cc1ccccc1)C(=O)O`, the minimal bactericidal concentration (MBC) is 0.75 µg/mL (≈ 0.578 µM) in the series on Acinetobacter baumannii; 1.2 µg/mL (≈ 0.925 µM) against Staphylococcus aureus [1]; over 48 µg/mL against Burkholderia cenocepacia; 1.2 µg/mL (≈ 0.925 µM) with Enterococcus faecalis; 3 µg/mL (≈ 2.31 µM) in the series with Escherichia coli; 2.4 µg/mL (≈ 1.85 µM) against Staphylococcus aureus [2]. In addition, the MBC in the series on Pseudomonas aeruginosa [3] is 1.3 µg/mL (≈ 1 µM). Besides, the result in the series with Pseudomonas aeruginosa [4] was Active.

For the molecule H-AAVLNA-OH, the MBC in the series with Staphylococcus aureus [1] and against Pseudomonas aeruginosa [3] was over 83.5 µg/mL in each case.

With “H-FFARIRGGRAAVLNALGKEEQIGRASNSGRKCARKKK-OH”, the minimal bactericidal concentration (MBC) was found to be 2.9 µg/mL in the series on Acinetobacter baumannii; 1.5 µg/mL against Staphylococcus aureus [1]; 1.9 µg/mL with Enterococcus faecalis; 10 µM with Pseudomonas aeruginosa [5]; 10 µg/mL against Escherichia coli; 2.2 µg/mL with Staphylococcus aureus [2]. Besides, the minimal bactericidal concentration (MBC) against Pseudomonas aeruginosa [3] was 1.1 µg/mL.

For `CC[C@H](C)[C@H](NC(=O)[C@H](CCCNC(=N)N)NC(=O)[C@H](C)NC(=O)[C@H](Cc1ccccc1)NC(=O)[C@H](Cc1ccccc1)NC(=O)[C@H](CCCCN)NC(=O)[C@H](CCCNC(=N)N)NC(=O)[C@H](CC(C)C)NC(=O)[C@@H](NC(=O)[C@H](CCCCN)NC(=O)[C@@H]1CCCN1C(=O)[C@H](CC(C)C)NC(=O)[C@@H](N)Cc1ccccc1)[C@H](C)O)C(=O)N[C@@H](CCCNC(=N)N)C(=O)NCC(=O)NCC(=O)N[C@@H](CCCNC(=N)N)C(=O)N[C@@H](C)C(=O)N[C@@H](C)C(=O)N[C@H](C(=O)N[C@@H](CC(C)C)C(=O)N[C@@H](CC(N)=O)C(=O)N[C@@H](C)C(=O)O)C(C)C`, the minimal bactericidal concentration (MBC) in the series on Acinetobacter baumannii was over 22 µg/mL; in the series with Staphylococcus aureus [1] it was over 205 µg/mL; against Burkholderia cenocepacia it was over 20 µg/mL; in the series with Enterococcus faecalis, over 20 µg/mL; against Escherichia coli it was over 20 µg/mL; with Staphylococcus aureus [2], over 40 µg/mL. The molecule also returned a minimum bactericidal concentration (MBC) with Pseudomonas aeruginosa [3] of over 48 µg/mL.

Turning to H-AAVLNALGKEEQIGRASNSGRKCARKKK-OH, the MBC in the series with Acinetobacter baumannii was over 10 µg/mL; with Staphylococcus aureus [1], over 16.5 µg/mL; against Enterococcus faecalis it was over 5 µg/mL; against Escherichia coli, over 10 µg/mL; against Staphylococcus aureus [2], over 10 µg/mL; in the series with Pseudomonas aeruginosa [3], over 16.5 µg/mL.

`CC[C@H](C)[C@@H]1NC(=O)[C@H](CCC(N)=O)NC(=O)[C@H](CCC(=O)O)NC(=O)[C@H](CCC(=O)O)NC(=O)[C@H](CCCCN)NC(=O)CNC(=O)[C@H](CC(C)C)NC(=O)[C@@H]2CSSC[C@@H](C(=O)N[C@@H](CCCNC(=N)N)C(=O)N[C@@H](CCCCN)C(=O)N[C@@H](CCCCN)C(=O)N[C@@H](CCCCN)C(=O)O)NC(=O)[C@@H]3CSSC[C@H](NC(=O)[C@H](Cc4ccccc4)NC(=O)[C@H](Cc4ccccc4)NC(=O)[C@H](CCCCN)NC(=O)[C@H](CCCNC(=N)N)NC(=O)[C@H](CC(C)C)NC(=O)[C@@H](NC(=O)[C@H](CCCCN)NC(=O)[C@@H]4CCCN4C(=O)[C@H](CC(C)C)NC(=O)[C@@H](N)Cc4ccccc4)[C@H](C)O)C(=O)N[C@@H](CCCNC(=N)N)C(=O)N[C@@H]([C@@H](C)CC)C(=O)N[C@@H](CCCNC(=N)N)C(=O)NCC(=O)NCC(=O)N[C@@H](CCCNC(=N)N)C(=O)N[C@@H](CSSC[C@H](NC(=O)[C@H](CCCNC(=N)N)NC(=O)CNC1=O)C(=O)N[C@@H](CO)C(=O)N[C@@H](CC(N)=O)C(=O)N[C@@H](CO)C(=O)NCC(=O)N[C@@H](CCCNC(=N)N)C(=O)N[C@@H](CCCCN)C(=O)N3)C(=O)N[C@@H](C)C(=O)N[C@@H](C(C)C)C(=O)N[C@@H](CC(C)C)C(=O)N[C@@H](CC(N)=O)C(=O)N2`: the MBC was 0.3 µg/mL (≈ 0.0579 µM) with Acinetobacter baumannii; 1 µg/mL (≈ 0.193 µM) in the series on Staphylococcus aureus [1]; 0.6 µg/mL (≈ 0.116 µM) against Burkholderia cenocepacia; 1.2 µg/mL (≈ 0.231 µM) with Enterococcus faecalis; over 205 µg/mL against Escherichia coli; over 48 µg/mL against Staphylococcus aureus [2]. The molecule also yielded a minimal bactericidal concentration (MBC) against Pseudomonas aeruginosa [3] of 0.3 µg/mL (≈ 0.0579 µM).

Take H-RIRGGRAAVLNA-OH: the outcome with Pseudomonas aeruginosa [6] and in the series on Staphylococcus aureus [7] was inactive.

Take H-LRKFFARIRGGR-OH: the minimum bactericidal concentration (MBC) against Acinetobacter baumannii is 19 µg/mL; against Staphylococcus aureus [1], 12.1 µg/mL; against Burkholderia cenocepacia, 16.5 µg/mL; in the series with Enterococcus faecalis, over 22 µg/mL; against Staphylococcus aureus [2], 7.1 µg/mL. In the series with Pseudomonas aeruginosa [4], the outcome was Active.

As to H-GGRAAVLNALGKEEQIGRASNSGRKCARKKK-OH, the MBC was over 10 µg/mL in the series with Acinetobacter baumannii; over 15.2 µg/mL in the series with Staphylococcus aureus [1]; over 5 µg/mL in the series on Enterococcus faecalis; over 10 µg/mL against Escherichia coli; over 10 µg/mL in the series with Staphylococcus aureus [2]; over 15.2 µg/mL with Pseudomonas aeruginosa [3]. Further, the result in the series on Pseudomonas aeruginosa [8] was inactive. Besides, the Stability result with Staphylococcus aureus [9] was “Stable”.

Take `CC[C@H](C)[C@H](NC(=O)[C@H](CCC(N)=O)NC(=O)[C@H](CCC(=O)O)NC(=O)[C@H](CCC(=O)O)NC(=O)[C@H](CCCCN)NC(=O)CNC(=O)[C@H](CC(C)C)NC(=O)[C@H](C)NC(=O)[C@H](CC(N)=O)NC(=O)[C@H](CC(C)C)NC(=O)[C@@H](NC(=O)[C@H](C)NC(=O)[C@H](C)NC(=O)[C@H](CCCNC(=N)N)NC(=O)CNC(=O)CNC(=O)[C@H](CCCNC(=N)N)NC(=O)[C@H](NC(=O)[C@H](CCCNC(=N)N)NC(=O)[C@H](C)NC(=O)[C@H](Cc1ccccc1)NC(=O)[C@H](Cc1ccccc1)NC(=O)[C@H](CCCCN)NC(=O)[C@H](CCCNC(=N)N)NC(=O)[C@@H](N)CC(C)C)[C@@H](C)CC)C(C)C)C(=O)NCC(=O)N[C@@H](CCCNC(=N)N)C(=O)N[C@@H](C)C(=O)N[C@@H](CO)C(=O)N[C@@H](CC(N)=O)C(=O)N[C@@H](CO)C(=O)NCC(=O)N[C@@H](CCCNC(=N)N)C(=O)N[C@@H](CCCCN)C(=O)N[C@@H](CS)C(=O)N[C@@H](C)C(=O)N[C@@H](CCCNC(=N)N)C(=O)N[C@@H](CCCCN)C(=O)N[C@@H](CCCCN)C(=O)N[C@@H](CCCCN)C(=O)O`: the MBC was determined as 1.4 µg/mL (≈ 0.315 µM) in the series on Staphylococcus aureus [1]; 1.25 µg/mL (≈ 0.281 µM) against Enterococcus faecalis; 2.5 µg/mL (≈ 0.563 µM) in the series on Escherichia coli; 2.5 µg/mL (≈ 0.563 µM) in the series with Staphylococcus aureus [2]; 0.7 µg/mL (≈ 0.158 µM) against Pseudomonas aeruginosa [3]. The result in the series on Pseudomonas aeruginosa [4] was Active.

With H-LGKEEQIGRASNSGRKCARKKK-OH, the minimum bactericidal concentration (MBC) against Acinetobacter baumannii is over 48 µg/mL; in the series with Staphylococcus aureus [1] it was 1.2 µg/mL; in the series on Burkholderia cenocepacia, over 22 µg/mL; against Enterococcus faecalis, 0.6 µg/mL; in the series with Staphylococcus aureus [2], over 205 µg/mL; in the series with Pseudomonas aeruginosa [3] it was over 33 µg/mL.

Broadly, the MBC is the lowest tested concentration that kills the bacteria rather than only halting them.
